Legend:
Assay type in all cases: functional
[1] = test system: Rattus norvegicus; assay: Antiallergic activity against passive cutaneous anaphylaxis (PCA) in male Sprague-Dawley rats after 3.0 mg/kg oral administration;not statistically significant
In short: (§1)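 IgE antiserum raised in male Sprague-Dawley rats (ca. 200 g) by immunization with Ascaris suum extract (2 then 0.2 mg protein), bled 2 weeks after the second dose. Recipients got 0.05 mL diluted antiserum intracutaneously on the back. Blued area (product of two diameters) was read at 30 min.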

[2] = test system: Rattus norvegicus; assay: Inhibition of passive cutaneous anaphylaxis in male Sprague-Dawley rats following 0.3 mg/kg p.o. administration; Not significant.; conditions: route oral; in short: as §1
[3] = test system: Rattus norvegicus; assay: Inhibition of passive cutaneous anaphylaxis in male Sprague-Dawley rats following 1 mg/kg p.o. administration; Not significant.; conditions: route oral; in short: as §1
[4] = test system: Rattus norvegicus; assay: Antiallergic activity against passive cutaneous anaphylaxis (PCA) in male Sprague-Dawley rats after 3.0 mg/kg oral administration; in short: as §1
[5] = test system: Rattus norvegicus; assay: Inhibition of passive cutaneous anaphylaxis in male Sprague-Dawley rats following 10 mg/kg p.o. administration.; conditions: route oral; in short: as §1
[6] = test system: Rattus norvegicus; assay: Antiallergic activity against passive cutaneous anaphylaxis (PCA) in male Sprague-Dawley rats after 0.3 mg/kg oral administration; in short: as §1
[7] = test system: Rattus norvegicus; assay: Antiallergic activity against passive cutaneous anaphylaxis (PCA) in male Sprague-Dawley rats after 1.0 mg/kg oral administration; in short: as §1

SMILES	inhibition in vivo at 0.3 mg/kg [2]	inhibition in vivo at 3 mg/kg [4]	inhibition in vivo at 1 mg/kg [7]	further results
CC(C)c1cc(C(=O)Nc2nn[nH]n2)nc(-c2ccc(N)cc2)c1	22%			inhibition in vivo at 3 mg/kg [1]: 43%; inhibition in vivo at 1 mg/kg [3]: 29%
CCCCc1ccc(-c2cc(OC)cc(C(=O)Nc3nn[nH]n3)n2)cc1		61%		inhibition in vivo at 10 mg/kg [5]: 92%; inhibition in vivo at 1 mg/kg [3]: 29%
Cc1ccc(-c2cc(C)cc(C(=O)Nc3nn[nH]n3)n2)cc1		100%	80%	inhibition in vivo at 0.3 mg/kg [6]: 51%
CNc1ccc(-c2cc(OC)cc(C(=O)Nc3nn[nH]n3)n2)cc1		79%		inhibition in vivo at 1 mg/kg [3]: 35%
COc1cccc(-c2cc(Cl)cc(C(=O)Nc3nn[nH]n3)n2)c1		95%	51%	inhibition in vivo at 0.3 mg/kg [6]: 32%
CCCOc1cc(C(=O)Nc2nn[nH]n2)nc(-c2ccc(N)cc2)c1	7%	68%	64%	
Cc1cc(C(=O)Nc2nn[nH]n2)nc(-c2ccc(N(C)C)cc2)c1				inhibition in vivo at 3 mg/kg [1]: 24%
CNc1ccc(-c2cc(C)cc(C(=O)Nc3nn[nH]n3)n2)cc1	36%		89%	
CCCc1ccc(-c2cc(C)cc(C(=O)Nc3nn[nH]n3)n2)cc1	19%			inhibition in vivo at 1 mg/kg [3]: 65%
CCCCc1cc(C(=O)Nc2nn[nH]n2)nc(-c2ccc(CC)cc2)c1				inhibition in vivo at 3 mg/kg [1]: 25%; inhibition in vivo at 1 mg/kg [3]: 19%
COc1ccc(-c2cc(OC)cc(C(=O)Nc3nn[nH]n3)n2)cc1		60%		inhibition in vivo at 1 mg/kg [3]: 25%
Cc1cccc(-c2cc(C)cc(C(=O)Nc3nn[nH]n3)n2)c1		61%	51%	
CC(=O)Nc1ccc(-c2cc(C)cc(C(=O)Nc3nn[nH]n3)n2)cc1				inhibition in vivo at 3 mg/kg [1]: 32%
CCCc1ccc(-c2cc(OC)cc(C(=O)Nc3nn[nH]n3)n2)cc1	32%	93%	73%	
Cc1ccc(-c2cc(Cl)cc(C(=O)Nc3nn[nH]n3)n2)cc1	10%		86%	
CCCCc1ccc(-c2cc(Cl)cc(C(=O)Nc3nn[nH]n3)n2)cc1		83%	0%	
COc1cc(C(=O)Nc2nn[nH]n2)nc(-c2ccc(C)c(C)c2)c1		82%		inhibition in vivo at 1 mg/kg [3]: 21%
CCCCc1cc(C(=O)Nc2nn[nH]n2)nc(-c2cccc(C)c2)c1		82%	36%	inhibition in vivo at 10 mg/kg [5]: 100%
CCCCc1cc(C(=O)Nc2nn[nH]n2)nc(-c2ccc(N)cc2)c1			81%	inhibition in vivo at 0.3 mg/kg [6]: 41%
CCOc1cc(C(=O)Nc2nn[nH]n2)nc(-c2ccc(N)cc2)c1	19%	62%	52%	
Cc1ccc(-c2cccc(C(=O)Nc3nn[nH]n3)n2)cc1	21%		67%	
Cc1cc(C(=O)Nc2nn[nH]n2)nc(-c2ccccc2)c1		50%		inhibition in vivo at 10 mg/kg [5]: 88%; inhibition in vivo at 1 mg/kg [3]: 23%
COc1cc(C(=O)Nc2nn[nH]n2)nc(-c2ccc(NC(C)=O)cc2)c1			0%	inhibition in vivo at 3 mg/kg [1]: 27%; inhibition in vivo at 10 mg/kg [5]: 100%
CCCCc1cc(C(=O)Nc2nn[nH]n2)nc(-c2ccccc2)c1		71%	56%	inhibition in vivo at 10 mg/kg [5]: 100%
CCN(CC)c1ccc(-c2cc(C)cc(C(=O)Nc3nn[nH]n3)n2)cc1	19%			
CCCc1cc(C(=O)Nc2nn[nH]n2)nc(-c2ccc(C)cc2)c1		50%		inhibition in vivo at 10 mg/kg [5]: 84%

SMILES	inhibition in vivo at 0.3 mg/kg [2]	inhibition in vivo at 3 mg/kg [4]	inhibition in vivo at 1 mg/kg [7]	further results
CCc1ccc(-c2cc(OC)cc(C(=O)Nc3nn[nH]n3)n2)cc1			43%	inhibition in vivo at 0.3 mg/kg [6]: 23%
COc1cccc(-c2cc(C)cc(C(=O)Nc3nn[nH]n3)n2)c1		65%		inhibition in vivo at 1 mg/kg [3]: 25%
Nc1ccc(-c2cccc(C(=O)Nc3nn[nH]n3)n2)cc1	11%	81%	62%	
CCOc1cc(C(=O)Nc2nn[nH]n2)nc(-c2ccc(C)cc2)c1	26%		65%	
CCc1cc(C(=O)Nc2nn[nH]n2)nc(-c2ccc(C)cc2)c1	33%			
O=C(Nc1nn[nH]n1)c1cc(Cl)cc(-c2ccccc2)n1			40%	
COc1cc(C(=O)Nc2nn[nH]n2)nc(-c2ccc(C(C)C)cc2)c1	29%		54%	
CCCCc1ccc(-c2cc(CC)cc(C(=O)Nc3nn[nH]n3)n2)cc1		70%		inhibition in vivo at 1 mg/kg [3]: 20%
CCc1cc(C(=O)Nc2nn[nH]n2)nc(-c2ccccc2)c1		53%		inhibition in vivo at 10 mg/kg [5]: 85%
COc1cc(C(=O)Nc2nn[nH]n2)nc(-c2cccc(Cl)c2)c1		34%		inhibition in vivo at 10 mg/kg [5]: 64%
Cc1ccc(-c2cc(CC(C)C)cc(C(=O)Nc3nn[nH]n3)n2)cc1		52%		inhibition in vivo at 1 mg/kg [3]: 9%
COc1cc(C(=O)Nc2nn[nH]n2)nc(-c2ccc(Cl)cc2)c1			0%	inhibition in vivo at 3 mg/kg [1]: 12%; inhibition in vivo at 10 mg/kg [5]: 55%
CCCc1ccc(-c2cc(Cl)cc(C(=O)Nc3nn[nH]n3)n2)cc1			78%	inhibition in vivo at 0.3 mg/kg [6]: 42%
COc1ccc(-c2cccc(C(=O)Nc3nn[nH]n3)n2)cc1	4%	36%		inhibition in vivo at 1 mg/kg [3]: 12%
COc1cc(C(=O)Nc2nn[nH]n2)nc(-c2ccc(N(C)C)cc2)c1		100%	64%	inhibition in vivo at 0.3 mg/kg [6]: 29%
Cc1cc(C(=O)Nc2nn[nH]n2)nc(-c2ccc(C(C)C)cc2)c1		100%	34%	
Nc1ccc(-c2cc(Cl)cc(C(=O)Nc3nn[nH]n3)n2)cc1		100%	100%	inhibition in vivo at 0.3 mg/kg [6]: 39%
CC(C)c1ccc(-c2cc(Cl)cc(C(=O)Nc3nn[nH]n3)n2)cc1		68%		inhibition in vivo at 10 mg/kg [5]: 90%; inhibition in vivo at 1 mg/kg [3]: 14%
COc1cc(C(=O)Nc2nn[nH]n2)nc(-c2ccc(C)cc2)c1	16%		42%	
Cc1ccc(-c2cccc(C(=O)Nc3nn[nH]n3)n2)cc1C				inhibition in vivo at 3 mg/kg [1]: 28%; inhibition in vivo at 10 mg/kg [5]: 39%
CCOc1cc(C(=O)Nc2nn[nH]n2)nc(-c2ccc(N(CC)CC)cc2)c1			66%	inhibition in vivo at 0.3 mg/kg [6]: 44%
CNc1ccc(-c2cccc(C(=O)Nc3nn[nH]n3)n2)cc1	29%			inhibition in vivo at 3 mg/kg [1]: 83%; inhibition in vivo at 1 mg/kg [3]: 71%
COc1cc(C(=O)Nc2nn[nH]n2)nc(-c2ccccc2)c1		97%	62%	inhibition in vivo at 10 mg/kg [5]: 100%
COc1ccccc1-c1cccc(C(=O)Nc2nn[nH]n2)n1				inhibition in vivo at 10 mg/kg [5]: 0%
COc1ccc(-c2cc(Cl)cc(C(=O)Nc3nn[nH]n3)n2)cc1OC				inhibition in vivo at 3 mg/kg [1]: 30%; inhibition in vivo at 1 mg/kg [3]: 15%

Source: ChEMBL document CHEMBL1122378, “Antiallergic agents. 2. N-(1H-tetrazol-5-yl)-6-phenyl-2-pyridinecarboxamides” (1983)
